The sample as a whole holds a higher share of hits than the screen did.
A1 apoptosis 2: A1 inhibitors via caspase activation, primary screen, cell-based, luminescence, HTS, two replicates | 24,000 tested, under 10 active | MEF A1-2A-BIM cells, caspase-Glo luminescence, 3 h; percent of clofoctol response, DMSO zero | caspase activation, % (concentration not given with the values); in the data active = caspase activation above about 5.9%; inconclusive = no clear call, values can overlap the other calls; inactive = below about 2.2%
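Test system – A1-2A-BIM-expressing MEF cells · Input – 2500 cells/well · Medium – RPMI-1640 growth medium with 10% FBS · Compound dosing – 50 nL pinned compound · Timing – 3 h compound exposure at 37 °C · Technique – Caspase-Glo luminescence (DEVD substrate) · Evaluation – Caspase-3/7 activity from luminescence increase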
INS-1E ATP HTS: protection of INS-1E cells from cytokine death, primary screen, ATP luminescence, single point. AID 488910, 2010. protection from cytokine-induced ATP loss, % at 10 µM. actives 0.1% (n = 20,000). INS-1E cytokine-induced death, 48 h; normalised: neutral wells 0, positive control 100;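 active = mean replicate protection from cytokine-induced ATP loss at least 50% and at least 75% of replicates each reaching 50%; inconclusive = meets only one of the two criteria, mean or replicate share; inactive = fails both the mean and replicate share criteria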
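assay system = INS-1E rat insulinoma cells | amount = 8000 cells per well | medium = phenol-red-free RPMI with 5% fetal bovine serum | doses = one compound concentration, pin transfer | timing = 48 h cytokine plus compound treatment, 10 min reagent incubation | also added = IL-1β, TNF-α and IFN-γ cytokine mix | signal = CellTiter-Glo luminescence measuring cellular ATP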
T cruzi HTS: inhibitors of intracellular Trypanosoma cruzi, primary screen, cell-based, plate reader, single point, set 2 | intracellular Trypanosoma cruzi in host cells | activity score (inhibition), % at 5.01 µM | actives 4.9% (n = 22,000) | AID 651903, 2012; in the data active = activity score above about 55%; inconclusive = no clear call, values can overlap the other calls;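 also: parasites and compound incubated about four days before reading; 0% = median of neutral control wells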
The depositor's hits bear a star; ? = inconclusive; / = no result given.

SMILES	A1 apoptosis 2	INS-1E ATP HTS	T cruzi HTS
Cc1ccc(S(=O)(=O)Nc2ccc3c(c2)C(=O)N([C@H](C)CO)C[C@H](C)[C@@H](CN(C)Cc2ccc(C(F)(F)F)cc2)O3)cc1	-2	3	67*
COc1ccc(Br)cc1/C=N/NC(=O)CCCCC(=O)NO	0	/	/
C[C@@H]1CCCCO[C@H](CN(C)C(=O)Nc2ccc(C(F)(F)F)cc2)[C@H](C)CN([C@@H](C)CO)C(=O)c2cc(NC(=O)Nc3ccc4c(c3)OCO4)ccc2O1	-1	/	/
C[C@@H]1CN([C@@H](C)CO)C(=O)Cc2cc(NC(=O)Cc3cn(C)c4ccccc34)ccc2O[C@H]1CN(C)Cc1ccc(Cl)c(Cl)c1	-1	/	/
C[C@@H]1CN([C@H](C)CO)C(=O)Cc2cc(N(C)C)ccc2O[C@@H]1CN(C)Cc1ccc(C(=O)Nc2ccccc2N)cc1	0	-14	63*
Cc1ccc(S(=O)(=O)Nc2ccc3c(c2)C(=O)N([C@@H](C)CO)C[C@H](C)[C@H](CN(C)Cc2ccc(C(=O)O)cc2)O3)cc1	/	8	-19
C[C@H](CO)N1C[C@H](C)[C@H](CN(C)Cc2ccc(C(=O)Nc3ccccc3N)cc2)Oc2ccc(NS(=O)(=O)c3ccc(F)cc3)cc2C1=O	0	18	63*
C[C@@H]1CN([C@@H](C)CO)C(=O)Cc2cc(NC(=O)Nc3ccc(F)cc3)ccc2O[C@@H]1CN(C)Cc1ccc(C(F)(F)F)cc1	/	-32	80*
C[C@@H]1CCCCO[C@H](CN(C)S(=O)(=O)c2ccc(F)cc2)[C@@H](C)CN([C@H](C)CO)C(=O)c2cc(NC(=O)Nc3ccc(F)cc3)ccc2O1	0	-7	14
Cc1ccc(S(=O)(=O)Nc2ccc3c(c2)C(=O)N([C@H](C)CO)C[C@H](C)[C@H](CN(C)C(=O)Nc2ccc(C(F)(F)F)cc2)OCCCC[C@@H](C)O3)cc1	-1	-9	63*
NC(=O)COc1ccccc1/C=N/NC(=O)CCCCCCC(=O)Nc1ccccc1O	0	1	-14
C[C@@H]1CN([C@@H](C)CO)C(=O)Cc2cc(NC(=O)Nc3ccc(C(F)(F)F)cc3)ccc2O[C@@H]1CN(C)C(=O)Nc1ccc(C(F)(F)F)cc1	1	-11	76*
CC1(C)COC(CCC/C=N/NC(=O)c2ccccn2)OC1	0	5	-6
C[C@H](CO)N1C[C@H](C)[C@@H](CN(C)Cc2ccc(C(F)(F)F)cc2)Oc2ccc(NS(=O)(=O)c3ccc(F)cc3)cc2C1=O	/	/	61*
C[C@@H]1CN([C@H](C)CO)C(=O)c2cccc(NC(=O)NC3CCCCC3)c2O[C@H]1CN(C)Cc1ccc(-c2ccccc2)cc1	/	-7	34
C[C@@H]1CN([C@H](C)CO)C(=O)c2cc(NC(=O)Cc3cn(C)c4ccccc34)ccc2O[C@@H]1CN(C)Cc1ccc(Cl)c(Cl)c1	/	-15	79*
C=CCC/C=N/NC(=O)CCCCCCC(=O)Nc1ccccc1O	-1	4	-5
C[C@@H]1CN([C@@H](C)CO)C(=O)Cc2cc(NS(=O)(=O)c3ccc(Cl)cc3)ccc2O[C@@H]1CN(C)Cc1ccc(-c2ccccc2)cc1	/	5	34
C[C@@H]1CN([C@@H](C)CO)C(=O)Cc2cc(NC(=O)Nc3ccccc3)ccc2O[C@H]1CN(C)Cc1ccc(Oc2ccccc2)cc1	1	/	/
C[C@H](CO)N1C[C@H](C)[C@H](CN(C)S(=O)(=O)c2cccc(F)c2)Oc2ncc(C#Cc3cccc(F)c3)cc2C1=O	/	/	51
COc1ccc(NC(=O)N(C)C[C@H]2Oc3c(NS(=O)(=O)c4ccc(F)cc4)cccc3C(=O)N([C@@H](C)CO)C[C@H]2C)cc1	-1	1	64*
C=CCOC(=O)[C@H]1[C@@H]2C(=O)O[C@@H](c3ccccc3)[C@@H](c3ccccc3)N2[C@@H](c2ccc(OCCOC(=O)[C@@H]3C[C@@H]4C(=O)N[C@@H](CCCCNC(C)=O)C(=O)N4[C@@H]3c3ccc(O)cc3)cc2)[C@]12C(=O)Nc1ccc(I)cc12	0	/	/
Cc1ccc(S(=O)(=O)Nc2ccc3c(c2)CC(=O)N([C@H](C)CO)C[C@H](C)[C@H](CN(C)Cc2ccccc2)O3)cc1	-1	-9	41
COc1ccc(C#Cc2ccc3c(c2)[C@]2(C(=O)N3)[C@H](C(=O)O)[C@H]3C(=O)O[C@H](c4ccccc4)[C@H](c4ccccc4)N3[C@@H]2c2ccc(OCCO)cc2)cc1	-1	/	/
O=C(N/N=C/[C@@H](O)[C@@H](O)[C@H](O)[C@H](O)CO)c1ccccc1O	1	-11	-11
SMILES	A1 apoptosis 2	INS-1E ATP HTS	T cruzi HTS
COC(=O)CCCCCCC(=O)N/N=C/CNC(=O)OC(C)(C)C	0	-9	-2
C[C@H](CO)N1C[C@H](C)[C@@H](CN(C)C(=O)Nc2ccc(C(F)(F)F)cc2)Oc2c(NC(=O)c3ccncc3)cccc2C1=O	0	11	15
COc1ccc(S(=O)(=O)N(C)C[C@H]2Oc3ccc(NS(=O)(=O)c4ccc(Cl)cc4)cc3CC(=O)N([C@H](C)CO)C[C@@H]2C)cc1	0	/	/
CN(C)CCCOc1ccc(/C=N/NC(=O)CCCCC(=O)NO)cc1	1	-8	30
COc1ccc(S(=O)(=O)Nc2ccc3c(c2)CC(=O)N([C@@H](C)CO)C[C@H](C)[C@@H](CN(C)S(=O)(=O)c2ccc(OC)cc2)O3)cc1	1	1	9
O=C1O[C@@H](c2ccccc2)[C@@H](c2ccccc2)N2[C@@H](c3ccc(OCCO)cc3)[C@]3(C(=O)Nc4ccc(C#CCCO)cc43)[C@@H](C(=O)NC[C@H](O)c3ccccc3)[C@H]12	0	/	/
O=C(O)CCCCCCC(=O)N/N=C/c1ccc(S(=O)(=O)O)o1	1	-9	-12
Cc1ccc(S(=O)(=O)N(C)C[C@H]2Oc3ccc(NC(=O)Nc4cccc5ccccc45)cc3CC(=O)N([C@@H](C)CO)C[C@H]2C)cc1	2	-5	67*
C[C@H](CO)N1C[C@H](C)[C@@H](CN(C)S(=O)(=O)c2ccc(Cl)cc2)Oc2c(NC(=O)Nc3ccc(C(F)(F)F)cc3)cccc2C1=O	-1	-29	33
CC(C)(C)OC(=O)N1CCC[C@H]1/C=N/NC(=O)CCCCCCC(=O)O	/	3	-10
C[C@H]1CN([C@@H](C)CO)C(=O)c2cccc(NC(=O)Nc3ccccc3)c2O[C@@H]1CN(C)Cc1ccc(Cl)c(Cl)c1	-1	-13	9
CCO[C@@H]1OC(C(=O)N2CCN(Cc3ccccc3)CC2)=C[C@H](C(C)(C)C)[C@H]1CCCO	-1	/	/
Cc1ccc(S(=O)(=O)N(C)C[C@@H]2Oc3ccc(NC(=O)Nc4cccc5ccccc45)cc3CC(=O)N([C@@H](C)CO)C[C@@H]2C)cc1	/	-15	-6
C[C@@H]1CN([C@@H](C)CO)C(=O)c2cccc(NC(=O)CCCCCC(=O)Nc3ccccc3N)c2O[C@@H]1CN(C)Cc1ccc(Oc2ccccc2)cc1	/	14	59*
CCOc1cc(/C=N/NC(=O)c2cccc(C(=O)NO)c2)ccc1O	/	-2	-1
C[C@H](CO)N1C[C@H](C)[C@H](CN(C)Cc2cccc(C(F)(F)F)c2)Oc2ncc(Br)cc2C1=O	0	/	24
C[C@@H]1CN([C@H](C)CO)C(=O)Cc2cc(NS(=O)(=O)c3ccc(Cl)cc3)ccc2O[C@@H]1CN(C)Cc1ccc(-c2ccccc2)cc1	/	-42	67*
C[C@H](CO)N1C[C@H](C)[C@H](CN(C)Cc2ccc(Cl)c(Cl)c2)Oc2c(NC(=O)Nc3ccccc3)cccc2C1=O	0	-46	16
Cc1ccc(S(=O)(=O)Nc2ccc3c(c2)CC(=O)N([C@H](C)CO)C[C@H](C)[C@H](CN(C)S(=O)(=O)c2ccc(Cl)cc2)O3)cc1	/	-4	12
COc1ccc(S(=O)(=O)Nc2ccc3c(c2)C(=O)N([C@H](C)CO)C[C@H](C)[C@@H](CN(C)Cc2ccc(Cl)c(Cl)c2)OCCCC[C@@H](C)O3)cc1	-1	-69	73*
O=C(N/N=C/c1cc(O)ccc1[N+](=O)[O-])c1ccccn1	-2	-12	18
C[C@H](CO)N1C[C@H](C)[C@H](CN(C)Cc2ccc(C(=O)Nc3ccccc3N)cc2)Oc2c(NC(=O)Nc3ccc4c(c3)OCO4)cccc2C1=O	0	-10	55
COc1ccc(S(=O)(=O)N(C)C[C@H]2Oc3ccc(NS(=O)(=O)c4ccc(C)cc4)cc3CC(=O)N([C@H](C)CO)C[C@H]2C)cc1	1	7	64*

From PubChem BioAssay
